Compound activity as filed in PubChem.
Rows were chosen to be rich in hits. Some 1.7% of all compounds tested hit in one or more screens of this group.
Rpn11 block: Rpn11 (PSMD14) deubiquitinase inhibitors, primary screen, biochemical, fluorescence polarization, uHTS; 360,000 tested, 0.59% active; AID 588493, 2011; human 26S proteasome, Ub4-pepOG fluorescence polarization; 20S core pre-blocked with epoxomicin; inhibition, % at 20 µM;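 active = inhibition at 20 µM, scaled to each plate's controls, above about 33%, limit read from the data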
Target sequence (O00487 whole entry, looked up): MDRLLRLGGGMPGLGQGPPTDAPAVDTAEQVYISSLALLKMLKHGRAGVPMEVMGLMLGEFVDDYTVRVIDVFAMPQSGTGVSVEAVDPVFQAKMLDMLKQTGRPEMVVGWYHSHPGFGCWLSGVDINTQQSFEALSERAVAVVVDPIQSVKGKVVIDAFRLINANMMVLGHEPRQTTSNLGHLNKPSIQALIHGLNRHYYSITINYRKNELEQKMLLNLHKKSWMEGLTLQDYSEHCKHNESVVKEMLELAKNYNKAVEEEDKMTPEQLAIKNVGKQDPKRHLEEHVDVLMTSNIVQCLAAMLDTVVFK
PLCg1 inh: PLC-gamma1 enzyme inhibitors, primary screen, biochemical, fluorescence, purified enzyme | fluorogenic substrate | 370,000 tested, 0.84% active | 1-phosphatidylinositol 4,5-bisphosphate phosphodiesterase gamma-1 (Homo sapiens), P19174 | inhibition, % at 12.2 µM; in the data active = inhibition above about 9.5%
PLC-beta3 inh: human PLC-beta3 inhibitors, primary screen, biochemical, fluorescence; 370,000 tested, 0.18% active; inhibition, % at 12.2 µM; AID 720704, 2013; Purified PLC-beta3, fluorogenic substrate; in the data active = inhibition above about 11%;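 also: 0% = median of compound wells on plate and 100% = full blocker control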
UCH37 inh: inhibitors of human UCH37 deubiquitinase, primary screen, biochemical, Ub-AMC cleavage, fluorescence; Ubiquitin carboxyl-terminal hydrolase isozyme L5 (Homo sapiens), Q9Y5K5; purified proteasome/UCH37; inhibition, % (test concentration not listed); 330,000 tested, 0.33% active; AID 588478, 2011;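 active = mean inhibition over replicate wells above about 20%, limit read from the data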;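 also: 0% = compound-free wells with enzyme and 100% = wells lacking proteasome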
Target sequence (Q9Y5K5 whole entry, looked up): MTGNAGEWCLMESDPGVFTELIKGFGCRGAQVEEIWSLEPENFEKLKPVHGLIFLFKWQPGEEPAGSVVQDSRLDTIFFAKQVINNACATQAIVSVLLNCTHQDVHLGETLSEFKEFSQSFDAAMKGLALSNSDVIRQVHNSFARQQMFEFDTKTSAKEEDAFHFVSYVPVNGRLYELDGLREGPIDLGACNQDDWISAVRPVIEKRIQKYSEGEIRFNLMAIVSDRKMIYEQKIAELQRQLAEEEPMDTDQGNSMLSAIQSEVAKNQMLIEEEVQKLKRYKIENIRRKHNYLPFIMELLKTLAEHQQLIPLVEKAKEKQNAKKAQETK
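Material: Human UCH37 enzyme supplied as purified proteasome complex | Schedule: 30 min compound-proteasome preincubation then 25 min substrate reaction, room temperature | Detection: AMC fluorescence from Ub-AMC cleavage, excitation 355 nm, emission 460 nm | Benchmarks: Wells without proteasome as full block, compound-free enzyme plus substrate as uninhibited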
* = called active by the depositor; x = no result given; + = active, no number; ! = not confirmed by another sample.

SMILES | Rpn11 block | PLCg1 inh | PLC-beta3 inh | UCH37 inh
CCCCCCCCCCCCCCCC[n+]1cccc2ccccc21 | 78* | 2 | 4 | 88*
CCOc1ccc(CCNC(=O)COC(=O)c2ccc(OC)c(OC)c2OC)cc1OCC | -3 | 0 | -4 | 1
O=C(O)CC1SC(=NN=Cc2ccc([N+](=O)[O-])cc2)N(c2ccc(O)cc2)C1=O (stereo not drawn) | x | x | x | 15
CN(C)S(=O)(=O)c1cccc(-c2nnc(SCCNCCO)n2-c2ccc(F)cc2)c1 | -3 | 14* | 14* | 0
NC(=NO)c1nc(N2CCCC2)nc(N(c2ccccc2)c2ccccc2)n1 | x | x | x | 1
COCCn1c(=NC(=O)c2sc3ccccc3c2Cl)sc2cc(S(N)(=O)=O)ccc21 | -2 | -28 | -35 | x
N#Cc1c(N=Cc2ccc(Br)s2)sc2c1CCC2 | x | x | x | 0
O=C1C(Cl)=C(NS(=O)(=O)c2ccc([N+](=O)[O-])cc2)C(=O)c2ccccc21 | -3 | 4 | 1 | 24*
CCCCCCS(=O)[C@H]1CS(=O)(=O)C[C@@H]1S(=O)CCCCCC (stereo partly drawn) | -4 | 3 | 11* | -5
O=[N+]([O-])c1ccccc1N=Nc1ccc(O)cc1O | -5 | 2 | 1 | 21*
Cn1c(=O)c2c(nc(CN3CCc4ccccc4C3)n2Cc2cccc(Cl)c2)n(C)c1=O | 11 | -11 | -13 | 23*
CCCCOC(=O)Nc1nnc(CCc2ccccc2)s1 | 7 | -3 | -2 | -7
O=C(N/N=C/C=C\c1ccccc1[N+](=O)[O-])c1cccs1 | -2 | 3 | 1 | x
COC(=O)C1=C(C)NC(C)=C(C(=O)OC)C1c1ccc(-c2cc(Cl)ccc2Cl)o1 | 14 | -11 | -8 | -24
CCCOc1ccc(-c2c(C(=O)NN=C(C)c3ccncc3)nnn2-c2nonc2N)cc1 | x | x | x | 2
Cc1cc(Nc2ccc(F)c(Cl)c2)n2nc(C)nc2n1 | 3 | -1 | 4 | 1
COc1ccc(C=Nn2cnnc2)cc1Br | x | x | x | 3
CCN(C(=O)CSc1nnc(Cc2ccccc2F)n1N)C1CCS(=O)(=O)C1 (stereo not drawn) | 3 | 0 | 0 | 27*
C=CC[C@H]1C=C[C@@H](C(C(=O)OC)C(=O)OC)CN1C(C)=O | -3 | 20* | -2 | x
O=C(Nc1ccc2nc(-c3cccs3)c(-c3cccs3)nc2c1)N1CCOCC1 | 47* | -264 | -397 | -54
CN1CCN(C(c2ccc(C(F)(F)F)cc2)c2cc(Cl)c3cccnc3c2O)CC1 (stereo not drawn) | x | -31 | -35 | x
CCOC(=O)C(C(C)=O)c1nc(C)nc2c1nnn2Cc1ccccc1Cl (stereo not drawn) | -2 | 13* | 2 | -13
CCC(C(=O)Oc1c(C(C)C)cccc1C(C)C)c1ccccc1 (stereo not drawn) | 5 | -1 | 1 | 33*
N=C1/C(=C\c2ccc(-c3ccc(C(=O)O)cc3)o2)C(=O)N=C2SC=C(c3ccccc3)N12 | + | -10 | -26 | 9
O=C(NCC(F)(F)F)c1ccc(S(=O)(=O)Nc2ccccc2N2CCCC2)cc1 | 91* | -4 | -2 | 5
SMILES | Rpn11 block | PLCg1 inh | PLC-beta3 inh | UCH37 inh
NC(=O)c1ccc(N=C2C(=O)Nc3ccc([N+](=O)[O-])cc32)cc1 | 1 | 11* | -4 | 84*
Clc1ccc(Cn2c(/C=C/c3ccco3)nc3ccccc32)cc1 | x | -96 | -117 | -126
COc1cc(OC)cc(C(=O)Nc2cccc3ccccc23)c1 | 2 | 2 | -7 | 4
CCNc1ccc(Br)cc(C(=O)/C=C/c2c(Cl)cccc2Cl)c1=O | 54* | x | x | 7
CC(CCN1CCc2nc(-c3ccccc3)c(-c3ccccc3)cc2C1)=NOC[C@@H](C)[C@H](OCc1ccccc1)C(C)C | x | x | x | 3
Cc1ccc[n+](-c2nc3ccccc3nc2[N-]S(=O)(=O)c2ccccc2)c1 | 1 | -1 | -8 | 3
CC(C)C[C@H]1CN([C@@H](Cc2ccc(O)cc2)CN2CCC[C@@H]2CN2C(=O)C(=O)NC[C@@H]2Cc2ccccc2)C(=O)C(=O)N1CC1CCCCC1 | 19 | 13* | 5 | x
NC(=O)CCn1c(C(=O)c2ccc(Cl)cc2)c2ccccc2[n+]1[O-] | -6 | 2 | -1 | 28*
Cn1c(=O)c2c(nc(CN3CCN(CCO)CC3)n2Cc2cccc3ccccc23)n(C)c1=O | -6 | 0 | 2 | 4
CCc1ccc2nc(N3C(=O)C(O)=C(C(=O)c4ccco4)C3c3cccs3)sc2c1 (stereo not drawn) | 57* | x | x | x
Cc1nc(N2CCOCC2)nc(N2CCCCC2)c1[N+](=O)[O-] | -9 | 2 | 5 | 6
Cc1ccc(-c2nnn(CCC(=O)N3CCCCC3C)n2)cc1 (stereo not drawn) | 0 | 13* | 10 | 3
N#Cc1ccc(-c2ccco2)nc1SCC(=O)c1ccc(Cl)cc1 | 48* | -221 | -307 | 4
COC(=O)C1(C)NC(c2ccc(O)cc2)C2C(=O)N(c3ccc(F)cc3)C(=O)C21 (stereo not drawn) | 4 | 15* | 3 | -1
C=CCN=c1scc(C)n1N=Cc1ccc(O)c(O)c1 | x | x | x | 2
CC(=O)N1CCc2cc(S(=O)(=O)CCC(=O)Nc3ccc4c(c3)OCCO4)ccc21 | -7 | 2 | 0 | 0
O=S(=O)(O)c1cccc(N=Nc2c(O)ccc3ccccc23)c1 | 16 | 1 | -10 | 22*
Cc1[nH]n(-c2ccccc2)c(=O)c1N=Nc1nccs1 | 11 | -1 | 1 | 21*
COC(=O)CNC(=O)C1Cc2ccccc2CN1S(=O)(=O)c1ccc(F)cc1 (stereo not drawn) | 0 | 9.6* | -1 | -1
CCCCC[C@H]1CN(C2CCCCC2)C(=O)[C@@H]1CC(=O)NCc1ccccc1 | -9 | 0 | 5 | 32*
Cn1c(=O)c2nnn(N=C(c3ccccc3)C3CC3)c2n(C)c1=O | x | x | x | 34*
COc1cc(CNC(=O)CCCC(=O)c2ccccc2)cc(OC)c1OC | 4 | 9.9* | -1 | 3
CON=C/C(C#N)=C/c1ccc(OC)c(OC)c1 | x | x | x | 11
O=C1OC(c2ccccc2)(c2ccccc2)c2ccccc21 | 3 | -1 | -2 | 1
O=C(O)Cn1cc(C=NNc2ccc([N+](=O)[O-])cn2)c2ccccc21 | x | x | x | 18
SMILES | Rpn11 block | PLCg1 inh | PLC-beta3 inh | UCH37 inh
O=C(CCc1ccccc1)NN=Cc1cc2c(cc1Br)OCO2 | x | x | x | 1
C[C@@H](OC(=O)N(C)Cc1ccccc1)[C@H]1O[C@]2(C)CCCC[C@H]1O2 | -8 | -2 | -1 | 30*
COC(=O)c1cn(CCOc2ccccc2F)c2ccccc12 | 6 | 3 | -2 | 3
CCN(CC)c1ccc(/C=N/NC(=O)c2ccco2)cc1 | -9 | -113 | -128 | x
O=C(O)c1ccc2c(c1)C(=O)/C(=C/c1ccccc1)C2=O | -26 | -12 | -15 | 22*
Cc1ccc(NN=Cc2ccc3c(c2)OCCO3)cc1Cl | x | x | x | -2
COc1ccc(C(C)NC(=O)c2ccccc2Br)cc1OC (stereo not drawn) | 6 | 3 | 6 | 2
